Assay results collected from several papers.
Protocols differ between the studies behind these lines.
Target: Mitogen-activated protein kinase kinase kinase 7 (MAP3K7, Homo sapiens, UniProt O43318)
Sequence (O43318 1-606, as in one of the studies): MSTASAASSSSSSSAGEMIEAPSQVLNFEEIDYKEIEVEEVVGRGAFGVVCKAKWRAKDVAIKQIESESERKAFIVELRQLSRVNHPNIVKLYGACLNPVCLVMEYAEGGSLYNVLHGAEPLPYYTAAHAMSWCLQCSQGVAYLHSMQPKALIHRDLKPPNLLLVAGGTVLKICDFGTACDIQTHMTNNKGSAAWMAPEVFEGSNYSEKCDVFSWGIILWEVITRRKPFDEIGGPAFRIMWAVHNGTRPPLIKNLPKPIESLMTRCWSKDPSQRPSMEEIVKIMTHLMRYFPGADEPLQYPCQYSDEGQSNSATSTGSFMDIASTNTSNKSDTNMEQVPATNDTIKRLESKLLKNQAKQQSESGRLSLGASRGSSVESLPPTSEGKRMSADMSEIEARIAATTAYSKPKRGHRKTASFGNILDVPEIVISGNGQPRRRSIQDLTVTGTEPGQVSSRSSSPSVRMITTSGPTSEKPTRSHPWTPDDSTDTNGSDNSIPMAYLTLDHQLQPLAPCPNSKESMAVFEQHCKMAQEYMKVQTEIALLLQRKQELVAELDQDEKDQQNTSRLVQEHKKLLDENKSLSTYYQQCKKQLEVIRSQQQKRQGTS

SMILES | read-out | method | tested at | remaining binding [%]
Cc1cnc(Nc2ccc(C(=O)N3CCC(N4CCCC4)CC3)cc2)nc1-c1cc2ccccc2s1 | binding | competition with immobilised ligand | 1 µM | 7.3
Cn1nc(C(=O)NCc2ccc(C(=O)O)cc2)cc1-c1ccc2[nH]ccc2c1 | cell-free assay | competition with immobilised ligand | 0.1 µM | 95
O=C(c1ccc(Nc2ncc(Cl)c(-c3ccc(Cl)s3)n2)cc1)N1CCC(N2CCCC2)CC1 | binding | competition with immobilised ligand | 1 µM | 0
CN(C)c1ncc(F)c(-c2cnn3ncccc23)n1 | binding | – | 1 µM | 98
O=C(Nc1c[nH]nc1C(=O)NC1CCNCC1)c1cc(F)cc(F)c1 | binding | competition with immobilised ligand | 1 µM | 83
C=CC(=O)N1CCC(C(=O)NCC(=O)N2CCN(c3nc(-c4cnc(N)nc4C(F)F)nc(N4CCOCC4)n3)CC2)CC1 | binding | competition with immobilised ligand | 1 µM | 100
CC(=O)N1CCC(c2ccc(C(=O)NC3=NCCN3)cc2C(F)(F)F)CC1 | cell-free assay | competition with immobilised ligand | 1 µM | 100
COc1ccnn2ncc(-c3ccnc(N(C)C)n3)c12 | binding | – | 1 µM | 75
FC(F)(F)Oc1cccc(-c2cnc3ccc(-c4ccncc4)nn23)c1 | binding | competition with immobilised ligand | 5 µM | 34
Cc1noc([C@H]2C[C@@H](c3ccc(C(F)(F)F)cc3)CN(C(=O)N3CCS(=O)(=O)C3)C2)n1 | cell-free assay | competition with immobilised ligand | 1 µM | 100
CCN1CCN(Cc2ccc(C(=O)Nc3ccc(C)c(Oc4ccc5c(c4)CC(=O)N5)c3)cc2C(F)(F)F)CC1 | binding | competition with immobilised ligand | 1 µM | 7.6
Cc1cnn2ncc(-c3ccnc(N(C)C)n3)c2c1 | binding | – | 1 µM | 77
C[C@@H](c1cccc(C#N)c1)n1cc(Cl)cc(C(N)=O)c1=N | cell-free assay | competition with immobilised ligand | 1 µM | 100
CN(CCCC(F)(F)F)c1nccc(-c2cnn3ncccc23)n1 | binding | – | 1 µM | 85
C[C@@H](c1ccc(-n2cnc3c(N)ncnc32)cc1)N1CCc2nn(C)c(Cc3ccccc3)c2C1=O | binding | competition with immobilised ligand | 0.1 µM | 32
O=C(NCCCN1CCOCC1)c1ccc(Nc2nccc(-c3cc4ccccc4s3)n2)cc1 | binding | competition with immobilised ligand | 1 µM | 31
O=C(NCc1ncc(C(F)(F)F)cc1Cl)c1ccc2c(c1)C1(CCS(=O)(=O)CC1)[C@H](C1CC1)N2S(=O)(=O)c1ccc(F)cc1 | cell-free assay | competition with immobilised ligand | 1 µM | 80
CC1CCCN1c1nccc(-c2cnn3ncccc23)n1 (stereo not shown) | binding | – | 1 µM | 100
COc1cnc(Nc2cccc(S(N)(=O)=O)c2)nc1N1CCN(c2ccccc2)CC1 | binding | competition with immobilised ligand | 1 µM | 85
C[C@H]1CCN(c2nccc(-c3cnn4ncccc34)n2)C1 | binding | – | 1 µM | 71
NS(=O)(=O)c1cc(NC(=O)C2(c3ccccc3Cl)CC2)ccc1Oc1cccc(Cl)c1 | cell-free assay | competition with immobilised ligand | 1 µM | 98
CNC(=O)[C@@H]1CC[C@@H](n2c(-c3ccc4cnccc4c3)nc3ccc(C(=O)NCc4cccc(C(N)=O)c4)cc32)C1 | binding | competition with immobilised ligand | 1 µM | 100
